# Results pooled from the literature.
# Lines come from different studies, so protocols differ.
# rep main protease: Replicase polyprotein 1ab, main protease (rep, Porcine epidemic diarrhea virus, UniProt P0C6Y4)
# SLC6A4: Sodium-dependent serotonin transporter (SLC6A4, Homo sapiens, UniProt P31645)
# rep papain-like protease: Replicase polyprotein 1ab, papain-like protease (rep, Porcine epidemic diarrhea virus, UniProt P0C6Y4)
SMILES,target,assay,system,setting,endpoint,result
COc1cc(CNC(=O)CC(c2ccc(Cl)cc2)C(C)C)cc(Br)c1OC (stereo not drawn),rep main protease,"enzyme activity, inhibitor, FRET",,10 µM,inhibition,33%
CCOC(=O)[C@@]12C[C@@H]1[C@@H](n1cnc3c(NCCCCCCc4ccccc4)nc(I)nc31)[C@H](O)[C@@H]2O,SLC6A4,"ligand displacement, radioligand",,10 µM,inhibition,68%
COc1cc(-c2cc(C(C)=O)n3ccccc23)c(OC)cc1Cn1ccnc1,"Bromodomain adjacent to zinc finger domain protein 2B, bromodomain (BAZ2B, Homo sapiens, UniProt Q9UIF8)","thermal stability, DSF",,,ΔTm,2.1 °C
O=C(NCc1cc(O)c(O)c(Br)c1)c1ccc2ccccc2c1,rep papain-like protease,"enzyme activity, inhibitor, FRET",,10 µM,inhibition,19.4%
O[C@@H]1[C@H](O)[C@@H]2C[C@@H]2[C@H]1n1cnc2c(NCCC3CC3)ncnc21,SLC6A4,"ligand displacement, radioligand",,"10 µM, cell membranes",inhibition,14%
C1=C/COCc2cc(ccc2OCCN2CCCC2)Nc2nccc(n2)-c2cccc(c2)COC/1,"Serine/threonine-protein kinase Nek2 (NEK2, Homo sapiens, UniProt P51955)",binding,,0.1 µM,remaining binding,75%
CCOC(=O)[C@@]12C[C@@H]1[C@@H](n1cnc3c(NCCCCCc4ccccc4)nc(C#Cc4ccc(Cl)s4)nc31)[C@H](O)[C@@H]2O,SLC6A4,"ligand displacement, radioligand",,10 µM,inhibition,-14%
COc1cc(CNC(=O)c2ccc(N(C)C)cc2)cc(Br)c1OC,rep main protease,"enzyme activity, inhibitor, FRET",,10 µM,inhibition,32.3%
CCOC(=O)[C@@]12C[C@@H]1[C@@H](n1cnc3c(NCCCCCc4ccccc4)nc(I)nc31)[C@H](O)[C@@H]2O,SLC6A4,"ligand displacement, radioligand",,10 µM,inhibition,48%
COc1cc(CNC(=O)c2ccco2)cc(Br)c1OC,rep main protease,"enzyme activity, inhibitor, FRET",,10 µM,inhibition,64.9%
O=C(O)c1cccc(-c2noc(-c3ccccc3F)n2)c1,"Flavin reductase (NADPH) (BLVRB, Homo sapiens, UniProt P30043)","binding, SPR",,,kon,3060 M⁻¹ s⁻¹
CCCCC(=O)Nc1ccc(-c2ccc3ncn(CCC)c(=O)c3c2)cn1,"Rhodopsin kinase GRK7 (GRK7, Homo sapiens, UniProt Q8WTQ7)","binding, competition with immobilised ligand",,0.5 µM,remaining binding,93%
Cc1cc(O)c(-c2ccc([C@@H](C)CN(C)C)cc2)c2c1[nH]c(=O)c1sccc12,"Calcium/calmodulin-dependent protein kinase type 1D (CAMK1D, Homo sapiens, UniProt Q8IU85)","cell-free assay, inhibitor",,"0.1 µM, lysate",inhibition,-8.71%
CCOC(=O)[C@@]12C[C@@H]1[C@@H](n1cnc3c(NCc4cccc(Cl)c4)nc(C#Cc4ccc(Cl)s4)nc31)[C@H](O)[C@@H]2O,SLC6A4,"ligand displacement, radioligand",,10 µM,inhibition,13%
COc1ccc(CNC(=O)c2ccc(Br)cc2)cc1OC,rep main protease,"enzyme activity, inhibitor, FRET",,10 µM,inhibition,60.4%
CCCCC[C@H](O)/C=C/[C@H]1[C@H](O)CC(=O)[C@@H]1C/C=C\CCCC(=O)O,"Prostaglandin E2 receptor EP1 subtype (PTGER1, Homo sapiens, UniProt P34995)","inositol phosphate, agonist, TR-FRET",AD293,1 h,Emax,99.9%
O=C(NCc1cc(O)c(O)c(Br)c1)c1cccc(CCl)c1,rep papain-like protease,"enzyme activity, inhibitor, FRET",,10 µM,inhibition,103%
N#CC[C@@]12C[C@@H]1[C@@H](n1cnc3c(NC4CC4)nc(C#Cc4ccc(Cl)s4)nc31)[C@H](O)[C@@H]2O,SLC6A4,"ligand displacement, radioligand",,10 µM,inhibition,15%
